# Activity calls are given as the source filed them. The calls are words filed in the database; no cut-off is given here.
# Experiments:
# [1] = system: Mycolicibacterium smegmatis; assay: Antimycobacterial activity against Mycobacterium smegmatis atR8 assessed as decrease in drug resistance development at 100 ug/disc after 2 to 3 days by paper disc method; format: functional, organism-based
# How it was run: (§1)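 Drug-resistant M. smegmatis mc2 155 mutants, isolated on M290 agar with 3.5-4× MIC of compound and resistance re-confirmed, grown in Middlebrook 7H9 (OADC, 0.1% Tween-80, 0.4% glycerol) to OD600 1.2. Diluted 1:9:10 culture:water:M290 and poured as top layer on M290 agar. Impregnated paper discs applied; 37 °C for 2–3 days. Halos measured to nearest 1 mm; triplicates, mean ± SD versus control strain.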
# [2] = system: Mycolicibacterium smegmatis; assay: Antimycobacterial activity against Mycobacterium smegmatis atR10 assessed as decrease in drug resistance development at 100 ug/disc after 2 to 3 days by paper disc method; format: functional, organism-based
# How it was run: (§2)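 Mutant M. smegmatis strains were grown in Middlebrook 7H9/OADC/Tween/glycerol to OD600 1.2. Cultures were diluted 1:9:10 (culture:water:M290) and overlaid on M290 agar. Commercial or impregnated paper discs were applied and plates incubated 2–3 days at 37 °C. Inhibition halos were measured to 1 mm, run in triplicate, mean ± SD.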
# [3] = system: Mycolicibacterium smegmatis; assay: Antimycobacterial activity against Mycobacterium smegmatis atR11 assessed as decrease in drug resistance development at 100 ug/disc after 2 to 3 days by paper disc method; format: functional, organism-based; how it was run: as §2
# [4] = system: Mycolicibacterium smegmatis; assay: Antimycobacterial activity against Mycobacterium smegmatis atR1 assessed as decrease in drug resistance development at 100 ug/disc after 2 to 3 days by paper disc method; format: functional, organism-based; how it was run: as §2
# [5] = system: Mycolicibacterium smegmatis; assay: Antimycobacterial activity against Mycobacterium smegmatis atR2 assessed as decrease in drug resistance development at 100 ug/disc after 2 to 3 days by paper disc method; format: functional, organism-based; how it was run: as §2
# [6] = system: Mycolicibacterium smegmatis; assay: Antimycobacterial activity against Mycobacterium smegmatis atR14 assessed as decrease in drug resistance development at 100 ug/disc after 2 to 3 days by paper disc method; format: functional, organism-based; how it was run: as §2
# [7] = system: Mycolicibacterium smegmatis; assay: Antimycobacterial activity against Mycobacterium smegmatis atR37 assessed as decrease in drug resistance development at 100 ug/disc after 2 to 3 days by paper disc method; format: functional, organism-based; how it was run: as §1
# [8] = system: Mycolicibacterium smegmatis; assay: Antimycobacterial activity against Mycobacterium smegmatis atR40 assessed as decrease in drug resistance development at 100 ug/disc after 2 to 3 days by paper disc method; format: functional, organism-based; how it was run: as §1
# [9] = system: Mycolicibacterium smegmatis MC2 155; assay: Inhibition of STPK in Mycobacterium smegmatis MC2 155 expressing aminoglycoside phophotransferase-8 assessed as growth inhibition at 25 nmol/disk after 18 hrs in presence of kanamycin by paper disk method
# [10] = system: Mycolicibacterium smegmatis MC2 155; assay: Inhibition of STPK in Mycobacterium smegmatis MC2 155 expressing aminoglycoside phophotransferase-8 assessed as growth inhibition at 50 nmol/disk after 18 hrs in presence of kanamycin by paper disk method
# [11] = system: Mycobacterium tuberculosis; assay: Antimycobacterial activity against Mycobacterium tuberculosis H37Rv in liquid medium; format: functional
# How it was run: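 M. tuberculosis H37Rv; MIC determined in liquid medium on the automated Bactec MGIT 960 system.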
# [12] = system: Mycolicibacterium smegmatis; assay: Antimycobacterial activity against Mycobacterium smegmatis MC2 155 in liquid medium after 48 hrs by two-fold serial dilution method; format: functional; settings: MC2 155, 48 h
# How it was run: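 M. smegmatis mc2 155 grown overnight in Lemco-Tw broth, diluted 1:200 in fresh broth. […] Top wells could carry 4% DMSO. Incubated 48 h at 37 °C with shaking at 250 rpm. MIC is the lowest concentration with no visible growth.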
# [13] = system: Mycolicibacterium smegmatis; assay: Antimycobacterial activity against Mycobacterium smegmatis MC2 155 in solid medium by two-fold serial dilution method; format: functional
# How it was run: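 M290 soybean-casein agar plates carried two-fold compound dilutions, 8–64 or 8–128 µg/ml, some with extra 20 or 25 µg/ml plates.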
# [14] = system: Mycolicibacterium smegmatis; assay: Antimycobacterial activity against Mycobacterium smegmatis atR9 in liquid medium after 48 hrs by two-fold serial dilution method; format: functional; settings: atR9, 48 h
# How it was run: (§3)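 M. smegmatis resistant mutants were isolated on M290 agar containing 3.5-4× MIC of the test compound at 30°C and resistance was reconfirmed. MIC was then run in Lemco-Tw broth (Tween-80 0.05%). An overnight culture was diluted 1:200, and two-fold serial dilutions in DMSO were added. Plates were incubated at 37°C and 250 rpm for 48 h. MIC was read as the lowest concentration with no visible growth.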
# [15] = system: Mycolicibacterium smegmatis; assay: Antimycobacterial activity against Mycobacterium smegmatis atR14 in liquid medium after 48 hrs by two-fold serial dilution method; format: functional; settings: atR14, 48 h; how it was run: as §3
# [16] = system: Mycolicibacterium smegmatis; assay: Antimycobacterial activity against Mycobacterium smegmatis atR17 in liquid medium after 48 hrs by two-fold serial dilution method; format: functional; settings: atR17, 48 h; how it was run: as §3
# [17] = system: Mycolicibacterium smegmatis; assay: Antimycobacterial activity against Mycobacterium smegmatis atR19 in liquid medium after 48 hrs by two-fold serial dilution method; format: functional; settings: atR19, 48 h; how it was run: as §3
# [18] = system: Mycolicibacterium smegmatis; assay: Antimycobacterial activity against Mycobacterium smegmatis atR1 in liquid medium after 48 hrs by two-fold serial dilution method; format: functional; settings: atR1, 48 h; how it was run: as §3
# [19] = system: Mycolicibacterium smegmatis; assay: Antimycobacterial activity against Mycobacterium smegmatis atR8 in liquid medium after 48 hrs by two-fold serial dilution method; format: functional; settings: atR8, 48 h; how it was run: as §3
# [20] = system: Mycolicibacterium smegmatis; assay: Antimycobacterial activity against Mycobacterium smegmatis atR10 in liquid medium after 48 hrs by two-fold serial dilution method; format: functional; settings: atR10, 48 h; how it was run: as §3
# [21] = system: Mycolicibacterium smegmatis; assay: Antimycobacterial activity against Mycobacterium smegmatis atR11 in liquid medium after 48 hrs by two-fold serial dilution method; format: functional; settings: atR11, 48 h; how it was run: as §3
# [22] = system: Mycolicibacterium smegmatis; assay: Antimycobacterial activity against Mycobacterium smegmatis atR33 in liquid medium after 48 hrs by two-fold serial dilution method; format: functional; settings: atR33, 48 h; how it was run: as §3
# [23] = system: Mycolicibacterium smegmatis; assay: Antimycobacterial activity against Mycobacterium smegmatis atR37 in liquid medium after 48 hrs by two-fold serial dilution method; format: functional; settings: atR37, 48 h; how it was run: as §3
# [24] = system: Mycolicibacterium smegmatis; assay: Antimycobacterial activity against Mycobacterium smegmatis atR40 in liquid medium after 48 hrs by two-fold serial dilution method; format: functional; settings: atR40, 48 h; how it was run: as §3
# [25] = system: Mycolicibacterium smegmatis; assay: Antimycobacterial activity against Mycobacterium smegmatis atR2 in liquid medium after 48 hrs by two-fold serial dilution method; format: functional; settings: atR2, 48 h; how it was run: as §3
# [26] = system: Mycolicibacterium smegmatis; assay: Antimycobacterial activity against Mycobacterium smegmatis atR1 assessed as decrease in drug resistance development at 100 nmol/disc after 2 to 3 days by paper disc method; format: functional, organism-based; how it was run: as §2
# [27] = system: Mycolicibacterium smegmatis; assay: Antimycobacterial activity against Mycobacterium smegmatis atR11 assessed as decrease in drug resistance development at 100 nmol/disc after 2 to 3 days by paper disc method; format: functional, organism-based; how it was run: as §2
# [28] = system: Mycolicibacterium smegmatis; assay: Antimycobacterial activity against Mycobacterium smegmatis atR8 assessed as decrease in drug resistance development at 100 nmol/disc after 2 to 3 days by paper disc method; format: functional, organism-based; how it was run: as §1
# [29] = system: Mycolicibacterium smegmatis; assay: Antimycobacterial activity against Mycobacterium smegmatis atR10 assessed as decrease in drug resistance development at 100 nmol/disc after 2 to 3 days by paper disc method; format: functional, organism-based; how it was run: as §2
# [30] = system: Mycolicibacterium smegmatis; assay: Antimycobacterial activity against Mycobacterium smegmatis atR14 assessed as decrease in drug resistance development at 100 nmol/disc after 2 to 3 days by paper disc method; format: functional, organism-based; how it was run: as §2
# [31] = system: Mycolicibacterium smegmatis; assay: Antimycobacterial activity against Mycobacterium smegmatis atR17 assessed as decrease in drug resistance development at 100 nmol/disc after 2 to 3 days by paper disc method; format: functional, organism-based; how it was run: as §2
# [32] = system: Mycolicibacterium smegmatis; assay: Antimycobacterial activity against Mycobacterium smegmatis atR19 assessed as decrease in drug resistance development at 100 nmol/disc after 2 to 3 days by paper disc method; format: functional, organism-based; how it was run: as §2
# [33] = system: Mycolicibacterium smegmatis; assay: Antimycobacterial activity against Mycobacterium smegmatis atR33 assessed as decrease in drug resistance development at 100 nmol/disc after 2 to 3 days by paper disc method; format: functional, organism-based; how it was run: as §2
# [34] = system: Mycolicibacterium smegmatis; assay: Antimycobacterial activity against Mycobacterium smegmatis atR40 assessed as decrease in drug resistance development at 100 nmol/disc after 2 to 3 days by paper disc method; format: functional, organism-based; how it was run: as §1
# [35] = system: Mycolicibacterium smegmatis; assay: Antimycobacterial activity against Mycobacterium smegmatis atR9 assessed as decrease in drug resistance development at 100 nmol/disc after 2 to 3 days by paper disc method; format: functional, organism-based; how it was run: as §1
# [36] = system: Mycolicibacterium smegmatis; assay: Antimycobacterial activity against Mycobacterium smegmatis atR37 assessed as decrease in drug resistance development at 100 nmol/disc after 2 to 3 days by paper disc method; format: functional, organism-based; how it was run: as §1
# [37] = system: Mycolicibacterium smegmatis; assay: Antimycobacterial activity against Mycobacterium smegmatis atR2 assessed as decrease in drug resistance development at 100 nmol/disc after 2 to 3 days by paper disc method; format: functional, organism-based; how it was run: as §2
compound,measurement,setting,value
CO[C@H]1/C=C/O[C@@]2(C)Oc3c(C)c(O)c4c(O)c(c(/C=N/N5CCN(C)CC5)c(O)c4c3C2=O)NC(=O)/C(C)=C\C=C\[C@H](C)[C@H](O)[C@@H](C)[C@@H](O)[C@@H](C)[C@H](OC(C)=O)[C@@H]1C,Activity,[1],inactive
same,Activity,[2],inactive
same,Activity,[3],inactive
same,Activity,[4],inactive
same,Activity,[5],inactive
same,Activity,[6],inactive
same,Activity,[7],Active
same,Activity,[8],Active
CC(C)Sc1cnc2nnc(-n3ccnc3)nn12,inhibition zone (IZ),[9],13.8 mm
Cc1cn(-c2nnc3ncc(SC(C)C)n3n2)cn1,inhibition zone (IZ),[10],13 mm
same,MIC,[11],90.8 µM
same,MIC,[12],232 µM
same,MIC,[13],90.8 µM
same,MIC,[14],128 µg/mL
same,MIC,[15],128 µg/mL
same,MIC,[16],128 µg/mL
same,MIC,[17],128 µg/mL
same,MIC,[18],128 µg/mL
same,MIC,[19],256 µg/mL
same,MIC,[20],256 µg/mL
same,MIC,[21],256 µg/mL
same,MIC,[22],128 µg/mL
same,MIC,[23],128 µg/mL
same,MIC,[24],128 µg/mL
same,MIC,[25],128 µg/mL
same,Activity,[26],inactive
same,Activity,[27],inactive
same,Activity,[28],inactive
same,Activity,[29],inactive
same,Activity,[30],inactive
same,Activity,[31],inactive
same,Activity,[32],inactive
same,Activity,[33],inactive
same,Activity,[34],inactive
same,Activity,[35],inactive
same,Activity,[36],Active
same,Activity,[37],Active
